Test results from ChEMBL document CHEMBL1127572, “Hypoxia-selective antitumor agents. 9. Structure-activity relationships for hypoxia-selective cytotoxicity among analogues of 5-[N,N-bis(2-chloroethyl)amino]-2,4-dinitrobenzamide” (J Med Chem, 1994).
In brackets after ≈: the same amount, converted by molar mass.

Legend:
[1] = Solubility (alpha-MEM culture medium, containing 5% fetal calf serum); format: physicochemical; conditions: alpha-MEM culture medium with 5% fetal calf serum; read-out: S
Summary of the method: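 Solubility (mM) in α-MEM with 5% fetal calf serum, measured at ambient temperature by UV spectroscopy.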

UV4 [2] = assay: The ratio of the cytotoxicities against UV4 cell line in the air and N2 was measured using clonogenic assay; format: functional, Cricetulus griseus
Summary of the method: (§1)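 UV4 cells (10^6/mL, stirred 10 mL suspensions) were gassed with 5% CO2 in air or in N2 after 60 min pre-equilibration, with clonogenic survival sampled over time. Concentrations giving similar kill rates under each gas were chosen. Ratio = CT10(air)/CT10(N2). Mean ± SEM of separate experiments.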

UV4 [3] = assay: Tested for the product of drug concentration and exposure time required to reduce UV4 cell survival to 10% under hypoxic condition by clonogenic assay
[4] = Tested for hypersensitivity factor which is the ratio of cytotoxicities against aerobic UV4 cells and chinese hamster ovary fibroblast line AA8
[5] = Ratio of the cytotoxicities against drug induced aerobic Walker cells and chinese hamster ovary fibroblast line AA8; format: functional
Summary of the method: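 IC50 in AA8 divided by IC50 in Walker 256 (WS) cells. Walker cells were seeded at 225 cells/0.15 mL with continuous aerobic drug exposure over 4 days, read by MTT. Ratios are interexperiment means.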

CHO-AA8 = assay: Aerobic cytotoxicity was assessed in a growth inhibition assay using log phase cultures of the chinese hamster ovary fibroblast line AA8; format: functional, cell-based
Summary of the method: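 AA8 Chinese hamster ovary cells seeded at 200 cells/well, grown 24 h, then exposed 18 h to five 2-fold serial dilutions in duplicate. Drug washed out, cells grown a further 78 h, density read by methylene blue staining. IC50 = concentration giving 50% growth inhibition versus controls. Values are means ± SEM.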

[6] = The ratio of the cytotoxicities against UV4 cell line in the air and N2 was measured using clonogenic assay.; format: functional; summary of the method: as §1

| Structure (SMILES) | solubility [1] [µM] | CT10 ratio (UV4 [2]) | CT10 (UV4 [3]) [µM·h] | IC50 ratio [4] | IC50 ratio [5] | IC50 (CHO-AA8; Cricetulus griseus, CHO-AA8) [µM] | IC50 (CHO-AA8; cho-aa8) [µM] | CT10 ratio [6] |
| --- | --- | --- | --- | --- | --- | --- | --- | --- |
| CN(C)CCNC(=O)c1cc(N(CCCl)CCCl)c([N+](=O)[O-])cc1[N+](=O)[O-] | 35000 (≈ 14800 µg/mL) | 60 | 21 | 3.9 | 5.6 | 220 |  |  |
| CS(=O)(=O)NS(=O)(=O)c1cc(N(CCCl)CCCl)c([N+](=O)[O-])cc1[N+](=O)[O-] | 32000 (≈ 14900 µg/mL) | 5.2 | 980 | 1 | 1.5 | 466 |  |  |
| NC(=O)c1cc(N(CCCl)CCCl)c([N+](=O)[O-])cc1[N+](=O)[O-] | 190 (≈ 66.7 µg/mL) | 58 | 95 | 6.8 | 4.1 |  | 470 |  |
| NS(=O)(=O)c1cc(N(CCCl)CCCl)c([N+](=O)[O-])cc1[N+](=O)[O-] | 160 (≈ 62 µg/mL) | 2.1 | 5.7 | 1.5 | 1.7 | 2 |  |  |
| C[N+](C)([O-])CCNC(=O)c1cc(N(CCCl)CCCl)c([N+](=O)[O-])cc1[N+](=O)[O-] | > 42000 | 8 | 4500 | 1.7 | 2.3 | 7290 |  |  |
| CCN(CCCl)c1cc(C(=O)NCCN(C)C)c([N+](=O)[O-])cc1[N+](=O)[O-] | > 38000 | 3.5 | 390 | 1.9 | 5 | 570 |  |  |
| CS(=O)(=O)OCCN(CCOS(C)(=O)=O)c1cc(C(N)=O)c([N+](=O)[O-])cc1[N+](=O)[O-] | 530 (≈ 249 µg/mL) | 17 | 70 | >4 | >3 |  |  |  |
| O=C(O)c1cc(N(CCCl)CCCl)c([N+](=O)[O-])cc1[N+](=O)[O-] | 18000 (≈ 6340 µg/mL) |  | 19000 | 1.4 | 4.7 | 10600 |  | >1.2 |
| N#Cc1cc(N(CCCl)CCCl)c([N+](=O)[O-])cc1[N+](=O)[O-] | 120 (≈ 40 µg/mL) | 8.5 | 10 | 6.8 | 3.2 | 24 |  |  |
| CNC(=O)c1cc(N(CCCl)CCCl)c([N+](=O)[O-])cc1[N+](=O)[O-] | 200 (≈ 73 µg/mL) |  | > 360 |  |  | > 100 |  |  |
| O=C(O)CCNC(=O)c1cc(N(CCCl)CCCl)c([N+](=O)[O-])cc1[N+](=O)[O-] | 11000 (≈ 4660 µg/mL) | 2.3 | 12000 | 1.1 | 1.5 | 6100 |  |  |
| CCN(CCCl)c1cc(C(N)=O)c([N+](=O)[O-])cc1[N+](=O)[O-] | 160 (≈ 50.7 µg/mL) |  | > 300 |  | >1 | > 97 |  |  |
| NC(=O)c1cc(N(CCI)CCI)c([N+](=O)[O-])cc1[N+](=O)[O-] | 35 (≈ 18.7 µg/mL) | 42 | 4.4 | 2.6 | 5.2 | 34 |  |  |
| CS(=O)(=O)OCCN(CCCl)c1cc(C(N)=O)c([N+](=O)[O-])cc1[N+](=O)[O-] | 840 (≈ 345 µg/mL) |  | 48 | 13 | 6 | 945 |  | 60 |
| O=C(NCC(O)CO)c1cc(N(CCCl)CCCl)c([N+](=O)[O-])cc1[N+](=O)[O-] (stereo not given) | 7400 (≈ 3150 µg/mL) | 8.6 | 465 | 4.4 | 1.6 | 1930 |  |  |
| NC(=O)c1cc(NCCCl)c([N+](=O)[O-])cc1[N+](=O)[O-] |  |  |  | 1.4 | 380 | 748 |  |  |
| NC(=O)c1cc(N2CC2)c([N+](=O)[O-])cc1[N+](=O)[O-] [TRETAZICAR] | 7900 (≈ 1990 µg/mL) | 3.6 | 225 | 50 | 37000 | 563 |  |  |
| O=C(c1cc(N(CCCl)CCCl)c([N+](=O)[O-])cc1[N+](=O)[O-])N1CCOCC1 | 30 (≈ 12.6 µg/mL) | 1.3 | 125 | 23 | 4.1 | 240 |  |  |
| O=C(NCCO)c1cc(N(CCCl)CCCl)c([N+](=O)[O-])cc1[N+](=O)[O-] | 100 (≈ 39.5 µg/mL) |  |  |  |  | > 100 |  |  |
| O=C(NCCN1CCOCC1)c1cc(N(CCCl)CCCl)c([N+](=O)[O-])cc1[N+](=O)[O-] | 4700 (≈ 2180 µg/mL) | 45 | 83 | 3 | 3.7 | 920 |  |  |
| NC(=O)c1cc(N(CCBr)CCBr)c([N+](=O)[O-])cc1[N+](=O)[O-] | 42 (≈ 18.5 µg/mL) | 20 | 8 | 7.5 | 3.1 | 57 |  |  |
| O=C(c1cc(N2CC2)c([N+](=O)[O-])cc1[N+](=O)[O-])N1CCOCC1 |  | 1.7 | 30 | 330 | 800 | 694 |  |  |
| CN(C)C(=O)c1cc(N(CCCl)CCCl)c([N+](=O)[O-])cc1[N+](=O)[O-] | 130 (≈ 49.3 µg/mL) | >20 | 250 | 1.4 | <0.3 | 310 |  |  |
| NC(=S)c1cc(N(CCCl)CCCl)c([N+](=O)[O-])cc1[N+](=O)[O-] | 38 (≈ 14 µg/mL) | >3 | 19 | >2 | >1 | > 25 |  |  |
